rCAG RNA binder: binds r(CAG) RNA repeats; inhibition, % at 3 µM; 370,000 tested, 1.3% active; r(CAG) RNA repeat, TO-PRO-1 dye displacement fluorescence; AID 651821;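 active means inhibition above the plate cutoff, the mean of all test compounds on that plate plus 3 SD, cut at about 35% in these data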;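 further: 0% = DMSO alone and 100% = 100 µM mitoxantrone as full dye displacement; higher means more dye released from RNA so lower well fluorescence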
TAAR1 antag: antagonists of human TAAR1 | CHO RD-HGA16 TAAR1, Fluo-8 calcium fluorescence, antagonist | inhibition, % at 3 µM | 360,000 tested, 1.5% active | AID 624466;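 active means inhibition above a per-plate cutoff, the mean inhibition of test compounds on that plate plus 3 SD, cut at about 49% in these data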;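 further: 0% = DMSO plus EC80 beta-PEA response and 100% = DMSO alone without agonist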
Target sequence (Q96RJ0 whole entry, looked up): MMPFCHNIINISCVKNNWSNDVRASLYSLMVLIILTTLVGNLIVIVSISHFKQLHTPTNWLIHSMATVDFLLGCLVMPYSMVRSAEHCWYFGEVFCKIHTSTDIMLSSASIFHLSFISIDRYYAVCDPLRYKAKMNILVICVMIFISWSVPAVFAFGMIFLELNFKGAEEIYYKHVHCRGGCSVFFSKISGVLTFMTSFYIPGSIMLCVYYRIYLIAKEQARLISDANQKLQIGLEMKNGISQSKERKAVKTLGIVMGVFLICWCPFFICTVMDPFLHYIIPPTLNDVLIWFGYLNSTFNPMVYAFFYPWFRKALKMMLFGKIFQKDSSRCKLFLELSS
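Assay system: RD-HGA16 CHO cells with stable hTAAR1 and Gα16 / Reagent: EC80 β-phenethylamine stimulus / Doses: 3 µM, single point / Timing: dye loading 75 min at 37 °C, then 30 min room temperature / Measured by: Fluo-8 intracellular calcium dye fluorescence, real-time kinetic reads / Controls: vehicle wells and EC80 agonist wells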
core dimer inh: blocks dimerization of HCV core protein | AID 1899 | 300,000 tested, 0.33% active | TR-FRET GST/Flag-core106 dimerization, 1536-well | inhibition, % at 5 µM;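 active means inhibition above the mean of all tested compounds plus 3 SD, set per screening campaign, cut at about 45% in these data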
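Assay system – GST-tagged and Flag-tagged HCV core protein residues 1-106 · Quantity – core106 proteins, GST 13.5 nM and Flag 17 nM · Benchmarks – unlabelled core106 and no-GST-core106 wells · Read-out basis – percent inhibition of core106 dimerization signal · Detection – time-resolved FRET, ex 340 nm, em 617 and 671 nm · Schedule – 4 h at 22.5 °C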
TAAR1 agonist: agonists of human TAAR1; activation, % at 3 µM; Q96RJ0; 360,000 tested, 0.99% active; CHO RD-HGA16 TAAR1, Fluo-8 calcium fluorescence; vehicle wells 0%, saturating PEA agonist 100%;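 active means activation above the mean activation of all test compounds in the run plus 3 SD, cut at about 38% in these data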
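Signal – calcium-sensitive Fluo-8 signal, excitation 470-495, emission 515-575 nm · System – RD-HGA16 (CHO) cells co-expressing Gα16 and hTAAR1 · Incubation – 17-24 h seeding, 75 min 37 °C dye, 30 min RT · Compound dosing – 3 µM single concentration · Repeats – no replicates (n 1)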
NS3 helicase inh: blocks Hepatitis C virus NS3 helicase unwinding. AID 1800. inhibition, % at 10.9 µM. 290,000 tested, 0.56% active. NS3 helicase DNA unwinding, Cy5 molecular beacon fluorescence;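 active means inhibition above the mean of all tested compounds plus 3 SD, set per campaign, cut at about 35% in these data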;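 further: 0% = DMSO wells and 100% = thioflavine S control wells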
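Test system: hepatitis C virus NS3 helicase domain fragment enzyme. Also added: annealed dual-labelled DNA beacon duplex, ATP-started. Timing: 60 min unwinding reaction at 25 °C after ATP addition. Technique: Cy5 fluorescence. Measure: % inhibition of unwinding.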
rCAG binder conf: r(CAG) RNA repeat binding, confirmation; shares compounds with rCAG RNA binder; TO-PRO-1 dye displacement fluorescence; inhibition, % at 3 µM; 4,300 tested, 70% active; AID 652065;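 active means inhibition above a per-plate cutoff, the mean inhibition of sample wells plus 3 SD, cut at about 35% in these data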;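 further: loss of TO-PRO-1 fluorescence as compound displaces dye from 1x1 AA loop RNA; 0% = DMSO only wells and 100% = 100 µM mitoxantrone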
DNA CAG counter: counter-screen for rCAG RNA binders: DNA CAG dye complex inhibitors; 4,300 tested, 94% active; AID 652068; d(CAG) DNA oligo TO-PRO-1 dye displacement, fluorescence; shares compounds with rCAG RNA binder; inhibition, % at 3 µM;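 active means inhibition above its plate's cutoff, the mean test-well inhibition plus 3 SD, cut at about 4.8% in these data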;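 further: 0% = DNA dye mix with DMSO and 100% = 100 µM mitoxantrone; hits displace the dye from DNA and so lower well fluorescence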
An asterisk follows results filed as active; · = no result shown. Sampled rows, rich in hits. Any-hit rate of the full collection: about 3.7%.

SMILES	rCAG RNA binder	TAAR1 antag	core dimer inh	TAAR1 agonist	NS3 helicase inh	rCAG binder conf	DNA CAG counter
Cc1ccc([C@@H]2CC=C(C(=O)O)[C@H](c3cccc(F)c3)N2S(=O)(=O)c2ccccc2C)cc1	76*	29	·	0	·	67*	28*
COc1ccccc1N(CC(=O)Nc1cccc(C(F)(F)F)c1)S(C)(=O)=O	-4	-21	6	10	2	·	·
Cc1cc(NC(=O)CCN2C(=O)/C(=C/c3ccccc3F)SC2=S)no1	3	-22	3	1	8	·	·
C/C=C/C(=O)N1CC2(CC(c3cccc(NC(=O)/C(C)=C/C)c3)=NO2)C[C@H]1C(N)=O (stereo partly drawn)	-1	14	-13	2	·	·	·
Cc1ccsc1/C=C1\SC(=S)N(CC2CCCO2)C1=O (stereo not drawn)	36*	-13	2	-1	7	3	2
Oc1nc(Nc2ccc(F)cc2)sc1/C=C1\C=Nc2ccccc21	48*	28	-6	-1	6	25	14*
CCOc1ccc(N2C(=O)CC(/C=C3/N(C)c4ccccc4C3(C)C)C2=O)cc1 (stereo not drawn)	15	-4	29	1	10	·	·
CCCCCCCCOc1ccc(C(=O)O)cc1	16	-8	·	-1	·	·	·
COc1cc(/C=C2\C(=O)N(c3ccccc3)N=C2C)ccc1Oc1ccc([N+](=O)[O-])cc1[N+](=O)[O-]	29	-7	38	2	7	·	·
O=C(Nc1ccc(Cl)cc1C(=O)O)c1ccc2c(c1)C(=O)N(Cc1ccco1)C2=O	86*	-16	18	7	10	88*	75*
Cc1ccc(Cc2c(-c3ccc(Br)cc3)nc3ccc(Cl)cn23)cc1	41*	-7	·	-1	·	12	10*
O=C(N/N=C/c1ccc([N+](=O)[O-])o1)c1ccccc1NS(=O)(=O)c1cccs1	45*	-6	7	3	9	41*	15*
CC(C)Cn1nc(NS(=O)(=O)c2cccc3nonc23)c2cc3ccccc3nc21	53*	-8	-6	-4	7	39*	12*
O=C(O)CC/C(=C\c1ccc(N2CCCC2)c([N+](=O)[O-])c1)c1nc2ccccc2s1	70*	-14	21	5	8	89*	53*
O=c1cc(-c2c(O)c3ccccc3n(Cc3ccccc3)c2=O)[nH][nH]1	47*	-9	16	0	21	22	8.3*
O=C(Nc1ccccc1[N+](=O)[O-])NC1CCCCN(Cc2ccc(Cl)cc2)C1=O (stereo not drawn)	4	·	·	·	·	·	·
Cc1noc(NS(=O)(=O)c2ccc(NC(=O)CSc3nc4c(cc3C#N)CCCC4)cc2)c1C	41*	-8	3	2	0	33	11*
COc1cc(/C=N/NC(=O)c2ccccc2NS(=O)(=O)c2cccs2)ccc1O	43*	16	·	0	·	32	9.4*
Cc1ccc(S(=O)(=O)Oc2ccc(/C=C(/NC(=O)c3ccccc3)C(=O)O)cc2)cc1	40*	3	3	6	18	37*	9.3*
Cc1ccc(C2=NS(=O)(=O)N(C)C(C(=O)NCc3cccs3)=C2)cc1	7	27	7	9	-10	·	·
Fc1ccccc1-c1n[nH]c(=S)n1N=Cc1cccc(OCc2ccccc2)c1	73*	·	·	·	·	64*	24*
O=C1C2Sc3[nH]c(=O)sc3C(c3ccccc3)C2C(=O)N1c1ccc(Cl)cc1 (stereo not drawn)	36*	20	7	17	19	25	8.7*
Cc1cc(-c2nnc(SCC(=O)Nc3cccc4ccccc34)n2N)n[nH]1	5	·	·	·	·	·	·
Cc1cc(/C=C2/C(=O)N(C)C(=S)N2C)ccc1N1CCCC1	-2	48	-16	26	-3	·	·
CC(C)CCN1C(=O)c2ccc(C(=O)Nc3ccc(Br)cc3C(=O)O)cc2C1=O	63*	-1	13	0	16	79*	73*
SMILES	rCAG RNA binder	TAAR1 antag	core dimer inh	TAAR1 agonist	NS3 helicase inh	rCAG binder conf	DNA CAG counter
Cc1ccccc1OCc1nnc(SCC(=O)Nc2ccc3c(c2)oc2ccccc23)n1C	5	4	4	8	2	·	·
CNC(=O)C[C@H]1CC[C@H]2[C@@H](COc3ccc(NC(=O)Nc4ccccc4)cc3C(=O)N2C)O1	3	·	·	·	·	·	·
Cc1cc(Cl)cc2c(N=Nc3ccccc3C(=O)O)c(O)[nH]c12	39*	1	5	1	26	92*	76*
Cc1ccc([C@@H]2CC=C(C(=O)O)[C@H](c3ccccc3F)N2S(=O)(=O)c2ccccc2C)cc1	51*	2	·	0	·	59*	24*
COc1ccccc1NS(=O)(=O)c1ccc(C(=O)N2CCCC(C(F)(F)F)C2)cc1 (stereo not drawn)	1	8	·	15	·	·	·
COc1ccccc1NC(=O)c1cc(-c2cc(OC)c(OC)c(OC)c2)nc2ccccc12	3	19	8	2	8	·	·
Cc1ccc(C2C(/C=C3/SC(=S)NC3=O)=C(c3cccs3)Oc3ccccc32)cc1 (stereo not drawn)	80*	56*	32	1	11	83*	51*
Cc1cc2c(nc1C)CCCN2Cc1ccc(Br)cc1	5	-31	·	0	·	·	·
Cc1ccc(Cn2cc(COC(=O)NCC(C)C)nn2)cc1	0	·	·	·	·	·	·
COc1ccccc1CNC(=O)c1cc(-c2ccccc2C)nn1CC1CC(c2cccnc2)=NO1 (stereo not drawn)	-3	37	·	14	·	·	·
Nc1cc(Cl)nc(N/N=C/c2c(O)ccc3ccccc23)n1	29	16	-14	3	-19	·	·
CCN(CC)C(=O)CC[C@@H]1CC[C@]2(CCCN(C(=O)c3ccco3)C2)O1	2	·	·	·	·	·	·
Cc1cccc(CNC(=O)NC2CCCCN(Cc3cccc(Cl)c3)C2=O)c1 (stereo not drawn)	1	·	·	·	·	·	·
Cc1cc(-c2n[nH]c(=S)n2N=Cc2ccc(O)cc2)n[nH]1	2	·	·	·	·	·	·
CCCCNC(=O)C[C@H]1C[C@@]2(C(=O)OC)C(=C[C@H](C(C)C)O[C@@H]2C2CC2)N(Cc2ccc3c(c2)OCO3)C1=O	3	·	·	·	·	·	·
COC(=O)[C@H](C(C)C)N(CCc1cn(Cc2ccccc2)nn1)S(=O)(=O)c1ccccc1Br	0	·	·	·	·	·	·
CCOc1cc(/C=C2/SC(=S)NC2=O)ccc1OC(=O)c1ccco1	72*	11	5	-1	2	79*	43*
CSc1nnc(N2C(=O)C(O)=C(C(=O)c3ccc(C)o3)C2c2ccc(C)cc2)s1 (stereo not drawn)	39*	-10	-7	-1	11	32	5.6*
